High-throughput results (PubChem)
A selection: hits, their analogues and other compounds. The true share with any hit is near 1.6%.
A1 inh: caspase 3/7 activation in MEF A1-2A-BIM cells, primary screen, A1 inhibitor project, cell-based, luminescence, HTS; Caspase-Glo 3/7 luminescence, 3 h; percent of clofoctol response, vehicle zero; AID 2462, 2010; 0.066% of 330,000 active; caspase activation, % (test concentration not listed);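 active = over half of replicate activation scores above 10%, or exactly half above 10 with the replicate mean above 10; inconclusive = replicate mean below 10 yet half the replicates above 10; inactive = over half of replicates below 10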
SR-BI DiI-HDL act: activators of SR-BI mediated DiI-HDL uptake, primary screen, ldlA[mSR-BI] CHO cells, DiI fluorescence; 3 h; 100 = double the neutral-control signal; activation, % at 12.5 µM; 0.096% of 320,000 active;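 active = mean replicate activation of at least 60% and every replicate at or above 60%; inconclusive = mean or all-replicate condition met, but not both; inactive = mean below 60% and not all replicates reaching 60%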;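 note: 0% = median plate neutral-control signal and 100% = twice that signal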
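Test system: SR-BI-overexpressing, LDLR-lacking CHO cells. Measured by: DiI fluorescence, bottom read. Medium: Ham's F12 with 0.5% BSA, HEPES 25 mM, pH 7.4. Timing: 3 h uptake period with compound, 37 °C.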
Vif inh: HIV Vif self-association inhibitors, primary screen, imaging, HEK293T, single point. inhibition, % at 7.49 µM. 0.35% of 340,000 active. HEK293T cells, Vif self-association by quenched fluorescence, 24 h; in the data active = inhibition above about 50%, passing the limit was not always enough; inconclusive = no clear call, values can overlap the other calls; inactive = below about 31%
SR-BI DiI inh: inhibitors of SR-BI mediated HDL lipid uptake, primary screen, ldlA[mSR-BI] cells, fluorescence, single point | inhibition, % at 12.5 µM | AID 488896, 2010 | 0.96% of 320,000 active | ldlA[mSR-BI] CHO cells, DiI-HDL uptake fluorescence, 3 h | Scavenger receptor class B member 1 (Mus musculus), Q61009;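 active = mean replicate inhibition of at least 70% and a set share of replicates each scoring 70 or more; inconclusive = meets just one of the two criteria; inactive = fails both criteria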;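 note: 0% = median of neutral control wells and 100% = median of positive control wells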
Target sequence (Q61009 whole entry, looked up): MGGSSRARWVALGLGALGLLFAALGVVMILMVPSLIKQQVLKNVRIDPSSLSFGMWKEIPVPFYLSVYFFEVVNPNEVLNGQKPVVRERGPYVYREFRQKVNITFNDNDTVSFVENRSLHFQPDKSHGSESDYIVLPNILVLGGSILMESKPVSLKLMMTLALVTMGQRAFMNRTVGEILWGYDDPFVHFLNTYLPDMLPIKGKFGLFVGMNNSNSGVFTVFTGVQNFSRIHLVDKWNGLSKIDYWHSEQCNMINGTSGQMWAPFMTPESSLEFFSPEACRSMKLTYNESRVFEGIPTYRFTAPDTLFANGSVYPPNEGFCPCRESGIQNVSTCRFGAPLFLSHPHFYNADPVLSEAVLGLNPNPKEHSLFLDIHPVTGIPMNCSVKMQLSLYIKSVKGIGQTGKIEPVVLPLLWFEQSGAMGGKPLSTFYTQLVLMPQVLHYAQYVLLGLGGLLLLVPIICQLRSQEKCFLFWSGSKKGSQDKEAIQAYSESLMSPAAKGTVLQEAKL
H9c2 TAG inh: inhibitors of triacylglycerol accumulation, primary screen, cell-based, uHTS, fluorescence, H9c2. H9c2 cells, Nile Red lipid (TAG) fluorescence; cells loaded with 200 µM oleic acid. inhibition, % at 12.5 µM. 0.66% of 230,000 active;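 active = pattern-corrected inhibition of lipid staining of at least 50% with the nuclear-stain viability signal not falling by more than 50%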;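 note: 0% = DMSO wells and 100% = triacsin C control wells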
Active calls of the source: *; ? = inconclusive; / = no result shown.

SMILES | A1 inh | SR-BI DiI-HDL act | Vif inh | SR-BI DiI inh | H9c2 TAG inh
Nc1ccc(C(=O)Nc2ccc(OC(F)(F)C(F)F)c(NC(=O)c3ccc(N)cc3)c2)cc1 | 0 | -77 | -5 | 77* | /
COC(=O)c1ccc(Cl)c(NC(=O)NC23CC4CC(CC(C4)C2)C3)c1 | 2 | -34 | -10 | 34 | 70*
O=C(CC1CCCC1)N1CCN(S(=O)(=O)c2cccc(F)c2)CC1 | / | 26 | 2 | -26 | -3
O=C(Nc1ccc([N+](=O)[O-])cc1)Nc1nc(-c2ccc(Cl)s2)cs1 | 0 | -84 | -25 | 84* | 20
CCOC(=O)c1sc(NC(=O)CCN2C(=O)c3ccccc3C2=O)c(C(=O)OCC)c1C | -1 | -2 | 4 | 2 | /
COc1ccc(C(=O)N/C(=C\c2cn(S(=O)(=O)N(C)C)c3ccccc23)C(=O)NC(C)C)cc1 | 0 | -2 | -3 | 2 | -21
CC1=CC(C)(C)[N+](C)(C)c2ccccc21 | 0 | 6 | 4 | -6 | 10
COc1cc(C(=O)N2CC(=O)Nc3ccccc32)cc(OC)c1OC | / | / | 4 | / | 25
O=C(c1cc2ccccc2oc1=O)N(Cc1ccco1)Cc1cccs1 | 1 | 12 | 59* | -12 | -19
O=C(/C=C/c1ccc(Cl)cc1)c1ccc([N+](=O)[O-])o1 | 9.9* | 15 | -8 | -15 | 85
C[C@@]12C(=O)Nc3ccc(Cl)cc3C(=O)N1[C@H]1c3cc(Cl)ccc3OC[C@@H]1[C@@H]2c1ccccc1 | 0 | -1 | 1 | 1 | 39
CC(=O)N1CCN(c2ccc(Nc3ncnc4c3oc3ccccc34)cc2)CC1 | 3 | -29 | / | 29 | -25
CC(=O)c1ccc(-c2ccc(C(=O)NCC(c3ccc(F)cc3)N3CCOCC3)o2)cc1 (configuration not stated) | 0 | -43 | 15 | 43 | -26
CCCC(=O)Nc1nc(C)c(-c2csc(Nc3cc(OC)ccc3OC)n2)s1 | 0 | -94 | 0 | 94* | 42
COC(=O)COc1cc(Br)c(/C=C2/SC(=O)N(CC(=O)N3CCCC3)C2=O)cc1OC | 0 | -82 | 1 | 82* | -17
COc1ccc(C2NCCc3c2[nH]c2ccccc32)cc1CN1CCc2cc(OC)c(OC)cc2C1C (configuration not stated) | / | / | -7 | / | 37
Cc1[nH]c2ccccc2c1/C=N/Nc1ccccc1[N+](=O)[O-] | 0 | -129 | -4 | 129* | 60*
COc1ccc(-c2cc(C(=O)N3CCCCCC3)c3ccccc3n2)cc1 | / | -75 | -6 | 75* | 8
COc1ccc(NC(=O)NC(C)C2CC3CCC2C3)cc1 (configuration not stated) | -1 | 17 | 0 | -17 | -2
COc1cc(/C=C2\SC(=Nc3ccccc3)N(CCc3c[nH]c4ccccc34)C2=O)ccc1OC(C)C(=O)O (configuration not stated) | 0 | -23 | 5 | 23 | /
CCn1cc(/C=N\NC(=O)C2(C)CC2(Cl)Cl)c(C)n1 (configuration not stated) | 0 | 3 | 4 | -3 | /
Cc1ccc(C(=O)Nc2ccc(N3CCCC3)cc2)c(C)c1 | 0 | -84 | -3 | 84* | -11
O=C(Nc1cccc(NC(=O)c2ccc(F)cc2)c1)c1ccc(F)cc1 | 0 | -76 | -3 | 76* | /
O=C(CC12CC3CC(CC(C3)C1)C2)NCc1ccc(F)cc1 | 0 | -83 | -13 | 83* | /
O=C1ON(Cc2ccccc2)C(c2ccccc2)N1c1ccccc1 (configuration not stated) | / | 9 | 5 | -9 | -1
SMILES | A1 inh | SR-BI DiI-HDL act | Vif inh | SR-BI DiI inh | H9c2 TAG inh
COc1ccc(COc2cc(-c3cccc(OC)c3)nc3ccc(NC(=O)c4ccccc4)cc23)cc1 | 0 | -72 | 2 | ? | /
CCc1ccc(/C(C)=N/Nc2cc(Cl)nc(C)n2)cc1 | 1 | -79 | 5 | 79* | /
CN(CC(=O)Nc1cccc(F)c1)C(=O)CCCN1C(=O)c2cccc3cccc(c23)C1=O | 2 | -17 | -1 | 17 | -7
CC(C)n1ncc2c(C(=O)O)cc(C3CC3)nc21 | 0 | 15 | -3 | -15 | 7
COC(=O)CC1C(=O)NCCN1C(=O)c1cc([N+](=O)[O-])ccc1Cl (configuration not stated) | 1 | 6 | 15 | -6 | /
COc1ccc(CCNC(=O)CN2C(=O)NC(c3ccccc3)(c3ccccc3)C2=O)cc1 | -2 | -5 | 7 | 5 | 15
O=C(O)c1ccc(Cl)c(S(=O)(=O)Nc2ccc3cn[nH]c3c2)c1 | 0 | 6 | -4 | -6 | 6
Cc1cc(NC(=O)c2cccs2)n(-c2nc3ccccc3[nH]2)n1 | -1 | -93 | -23 | 93* | 49
Cc1ccc(C)c(OCc2cc(C(=O)N3CCN(c4ccccc4C)CC3C)no2)c1 (configuration not stated) | 0 | -6 | -1 | 6 | -2
COc1cc(C(=O)Nc2ccc3c(c2)CCCN3C(=O)c2ccco2)c([N+](=O)[O-])cc1OC | ? | -76 | -9 | 76* | 3
O=C(COC(=O)CNS(=O)(=O)c1cc(C(F)(F)F)ccc1Cl)NC1CC1 | 1 | 2 | 0 | -2 | -47
CCc1nnc(NC(=O)CSc2ccc(-c3ccc(F)cc3)nn2)s1 | 0 | / | / | / | /
N#Cc1c(C(F)(F)F)cc(-c2ccccc2)nc1SCC(=O)Nc1sc2c(c1C#N)CCC2 | 1 | -106 | -8 | 106* | 13
COc1ccccc1NC(=O)c1ccccc1Nc1ccccc1 | 0 | -38 | 3 | 38 | /
C/C(=N\NC(=O)c1ccncc1)c1cccc(NC(=O)c2ccc(C(C)(C)C)cc2)c1 | 1 | -78 | 0 | 78* | 20
Cc1ccc(NC(=O)C2CCN(C(=O)c3ccco3)CC2)cc1C | 0 | / | 10 | / | /
COc1ccc(C2OCC(C)(C)CO2)cc1OC | / | 77* | 1 | -77 | 15
CCN(CC)c1ccc(/C=N/NC(=O)Cc2nnc(NC(=O)Nc3ccccc3)s2)cc1 | 1 | -91 | 4 | 91* | 5
COc1ccccc1C(=O)NCCC(=O)NCc1ccccn1 | 0 | 31 | -1 | -31 | 13
COc1ccc(N=Nc2ccc3ccccc3c2)c(O)c1 | -10 | -14 | ? | 14 | /
Cc1cc(NC(=O)CCN2CCC(C)CC2)ccc1Br | -2 | 6 | 24 | -6 | -3
